B1: tRNA (parent)
chain: GUUCCGUUGGCGUAAUGGUAACGCGUCUCCCUCCUAAGGAGAAGACUGCGGGUUCGAGUCCCGUACGGAACG

Variants at the floor of the assay were thinned out.

Data on 38 variants can be found in the RNAGym collection of RNA variant scans (doi:10.1126/science.aae0568).

In the data set the parent is B1. Kind of data set: yeast fitness relative to wild type (ratio to wild type); higher = fitter; tRNA-Arg(CCU), competitive growth, 37 C, YPD. The procedure, abridged: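 Gene amplicons from the start population and from each of six end populations were read by 100-nucleotide paired-end sequencing. Those end populations came from pooled Saccharomyces cerevisiae strains carrying tRNA-Arg(CCU) gene variants at the native locus, competed in YPD at 37°C for 24 hours. Fitness relative to wild type was worked out from changes in genotype frequencies. Genotypes needed ≥ 100 starting reads, and estimates < 0.5 were set to 0.5.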
As to GUUCCGUUGGCGUAAUGGUAACGCGUCUCCCUCCUAAGGAGGAGACUGCGGGUUCGAGUCCCGUACGCGACG, the yeast fitness was 0.563.
As for GUUCCGUUGACGUAAUGGUAACGCGUCUCCCUCCUAAGGAAAAGACUGUGGGAUCGAGUCCCGUACGGAACG, the yeast fitness is at most 0.5.
Turning to GUUCCGUUGGCGUAAUGGUAACGCGUCUCCAUCCUAAGGAGAAAACUGCGGGUUCGGGUCCCGUCCGGAUCG, the yeast fitness was at most 0.5.
The result for GUUUCGUUGGCGUAAUGGUAACGCGUCUCCCUCCUAAGGAGCAGACUGCGGGUUUGAGUCCCGUACGGAACG reads at most 0.5.
The result for GUUCCGUUGGCGUAAUGGUAACACGUGUCCCUCAUAAGGAGAAGCCUGCGGGUUCGAGUCCCGGACGGAACG reads at most 0.5.
The result for GUUCCGUUGGCGUAAUAGUAACGCGUCUCCCUCCUAAGGUGAAGACUGCGGAUUCGAGUUCCCUACGGAACG reads at most 0.5.
Turning to GUUCGGUUGGCGUAGUGGUAGCGCCUCUCCCUUCUAAGGAGAAGACUGCGGGUUCGAGUCCCGUACGAAACG, the yeast fitness was at most 0.5.
For GUUUCGUAGGCGUAAUGGUAACGCGUCUCCCUCCUAAGGAGAAGACUGCGGGUUCGAGUCCCGUACGGAACG, the yeast fitness was determined as 0.66.
Turning to GUUACGUUGGCGUAAUGGUAACGCGUCCCCCUCCUAAGGAGAAGACUGCGGGUUCGAGUCCCGUACGGAACG, the yeast fitness turned out to be 0.64.
The same measure for GUUCCGUUGGCGUAAUCGUAAAGCGUCCCCCUCCUAAGGGGAAGCCUGCGGGUUCGAGUCCCGUAGGGUACG: at most 0.5; for GUUCCGUUGGCCUAAUGGUAACGCGUCUCGCUCCUAUGGAAAAGACUGCGGGUUCGACUCCCGUACGGAACG: 0.581.
On to GUUCCGUUGGCGUACUGGUAACGCGUCUCCCUCCUAAGGAGAAGACUACGGGUUCGAGUCCCGUACGGAACG, for which the yeast fitness stood at 0.946.
On to GUUCCGUUGGCGUUAUGGUAACGCGUCUCCCUCCUAUGGAGAAGACUGCGGGUUCGAGUCCCGUACGGAACG, for which the yeast fitness was at most 0.5.
GUUCCGUUGGCGUAAUGGUAACGCGUCUCCGUUCUAAGGAGUAGACUGCGGGUUCGAGUCCCGUACGGAACG: the yeast fitness came to 0.649.
The result for GUUCCGUUGGCGUAAUGGUAACGCGUCUUUCUCCUAAGGAGAUGACUGCGGGUUCGAGUCCCGUUCGGAACG reads 0.588.
With GUUCCGUUGGCGUAAUGGUAACGCGUCUCCCUCAUAAGGAGAAGACUGCGAGUUCGAGUCCCGUACGGAACG, the yeast fitness is 0.656.
Regarding GUUCUGUUGGCGUAAUGGUAACGCGUCCCCCUCCUCAGGCGUAGACUGCGGGUUCGAGUCCCGUACGGAACG, the yeast fitness was at most 0.5.
Turning to GUUCCGUUGGGGUAAUGGUAACGCGCCUCCCUCCUAAGGAGAAGACUGCGGGUUCGAGUCUGGUACGGAACG, the yeast fitness came to 0.62.
The result for GUUCCGUUGGCGUAAUGGUAAGGCGUCUGCCUCCUAAGGAGAAGACUGCGGGUUCGAGUCCCAUACGGAACG reads at most 0.5.
The result for GUUCCGUUGGCGUAAUGGUAACGCGUGUCCCUCCAAAGGAGAAGACUGCGGGUUCGAGUCCCGUACGGAACG reads 0.636; that for GUUCCGUUGGCGUAAUGGUAACGCGUCUCCCUCCUAAGGAGAUGACUGCGGGCUCGAGUCCCGUACGGAACG, 0.854; that for GUUCCCUUGGCGUAAUGGUAACGCGUCUCCCUCCUAAGCAGAAGACUGCGGGUUGGAGUCCCGUACGGAACG, at most 0.5.
With GUUCAGUUGGCGUAAUGGUAAAGCGUCUCCCUCCUAAGGAGAAGACUGCCGGUUCGAGUCCCGUACGGAACG, the yeast fitness was found to be 0.738.
The same measure for GUUCCGUUGGCGUACUGGUGACGCGUCUCCCUACUCAGGAGAAGACAGCGGGUUCGAGUCCCGUACGGAACG: at most 0.5; for GUUCGGUUGGCGUAUUGGUAACGCGUCUCCCUCCUAAGGAGAAGACUGCGGGUUCGAGUCUCGUACGGAACG: at most 0.5; for GUUCCGCUGGGGGAAUGGUAACGCGUCUCUCUCCUAAGGAGAAGACUGCGGGUUCGAGUCCCGUACGGAACG: at most 0.5.
Regarding GUUCCGUUGGCGUAAUGGUAACGCGUUUCCCUUCUUAGGAGAAGACUGCGGGUUCGAGUCCCGUACGGAACG, the yeast fitness was at most 0.5.
The result for GUUCCCUUGGCGUAAUGGUAACGCGUCUCCCUCCAAAGGAGAACACUGCGGGUUCGAGUCCCGUACGGAACG reads 0.569; that for GUUCCGUUGGGGUAAUGGUAACGCGUCUCCCUCCUAAGGAGAAGUCUGCGGGUUCGAGUCCCGUACGGAACG, 0.666.
The result for GUUCUGUUGGCGUAAUGAUAACGCGUCUCACUCCUAAGGAGAAGACUGCGGGUUCGAAUCCCGUACGUAACG reads 0.581; that for GUUCUGUUGGGGUAAUGGUAACGCGUCUCCCUCCUAAGGAGAAGACUGCGAGUUCGAGUCCCGUACGGAACG, at most 0.5; that for GUUCCGUUAACGUAAUGGUAACGCGUCCCCCUCCUAAGGAGAAGACUGCGGGUUCGAGUCCCGUACGGAACG, at most 0.5.
On to GUUCCGUUGGCGUAAUGGUAAGGCGUCUCCCUCCUAAGGAGAAGACCGCGGGGUCGAGUCCCGUACGGAACG, for which the yeast fitness was 0.551.
With GUUCCGUUGGCGUAAUGGUAACGCGUUUCACUCCUAAGGAGAAGACUGCGGGUUCGAGUCCCGUACGGUACG, the yeast fitness came to 0.585.
As to GUUCUCUUGGCGUAAUGGUAACGCGUCUCCCUCCUAAGGAGAAGACUGCGGGUUCGAGUCCCGUACGGAACG, the yeast fitness was determined as 0.818.
The result for GUUCCGUUGCCGUAAUGGUAACGCGUCUCUCUCCUAAGGAGAAGACUGCGGGUACGAGUCCCGUACGGAACG reads at most 0.5; that for GUUCCGUUGGCAUAAUGGUAACGCGUUUCCCUCCUACGGAGAAGGCUGCGGGUUCGAGUCCCGUACGGAACG, at most 0.5.
The same measure for GUUCUGUUGGCGUAAUGGUAACGCGUCUCUCUCCUACGGAGAAGACUGCGGGUACGAGUCCCGUACGGAACG: at most 0.5.
